# Columns and labels:
# Hepatitis C virus = assay: Antiviral activity against HCV subtype 1b infected in human HuH-7-Luc/Neo-ET cells by luciferase replicon-reporter gene assay; type: functional, organism-based, Hepacivirus hominis
# Summary of the method: (§1)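 HCV genotype 1b subgenomic replicon carried in Huh-7 Luc/Neo ET cells. Antiviral EC50 and cytotoxic TC50 were both determined in these cells. Each value is the average of triplicate experiments.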
# [1] = Therapeutic index, ratio of TC50 for human HuH-7-Luc/Neo-ET cells to EC50 for HCV infected in human HuH7-Luc/Neo-ET cells; type: toxicity
# Summary of the method: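 Therapeutic index calculated as TC50/EC50. Both values came from Huh-7 Luc/Neo ET cells bearing an HCV genotype 1b replicon, and each was averaged from triplicate experiments.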
# [2] = Cytotoxicity against human HuH-7-Luc/Neo-ET cells; type: cell-based; conditions: read-out: TC50 (the source's name); summary of the method: as §1
EC50 (Hepatitis C virus) [µM],SMILES,selectivity ratio [1],CC50 [2] [µM]
25.3,CCCCCCCCCC(=O)Oc1ccc(COP(=O)(OCc2ccc(OC(=O)CCCCCCCCC)cc2)OP(=O)([O-])O[C@@H](C)[C@H]2O[C@@H](n3ccc(=O)[nH]c3=O)[C@](C)(O)[C@@H]2O)cc1.CCCC[N+](CCCC)(CCCC)CCCC,3.29,> 83.2
2.6,CCCCCCCCCC(=O)Oc1ccc(COP(=O)(OCc2ccc(OC(=O)CCCCCCCCC)cc2)OP(=O)([O-])O[C@H](C)[C@H]2O[C@@H](n3ccc(=O)[nH]c3=O)[C@](C)(O)[C@@H]2O)cc1.CCCC[N+](CCCC)(CCCC)CCCC,> 38.5,> 100
1.49,CC(C)OC(=O)[C@H](C)N[P@@](=O)(Oc1ccccc1)O[C@H](C)[C@H]1O[C@@H](n2ccc(=O)[nH]c2=O)[C@](C)(O)[C@@H]1O,> 67.1,> 100
7.75,CC(C)OC(=O)[C@H](C)N[P@@](=O)(Oc1ccccc1)O[C@@H](C)[C@H]1O[C@@H](n2ccc(=O)[nH]c2=O)[C@](C)(O)[C@@H]1O,> 12.9,> 100
0.04,CCCCCCCCCC(=O)Oc1ccc(COP(=O)(OCc2ccc(OC(=O)CCCCCCCCC)cc2)OP(=O)([O-])OC[C@H]2O[C@@H](n3ccc(=O)[nH]c3=O)[C@](C)(O)[C@@H]2O)cc1.CCCC[N+](CCCC)(CCCC)CCCC,> 2590,> 100

SMILES,EC50 (Hepatitis C virus) [µM],selectivity ratio [1],CC50 [2] [µM]
CC(C)OC(=O)[C@H](C)N[P@](=O)(OC[C@H]1O[C@@H](n2ccc(=O)[nH]c2=O)[C@](C)(O)[C@@H]1O)Oc1ccccc1,0.03,2780,85.6
CC(C)OC(=O)[C@H](C)N[P@](=O)(OC[C@H]1O[C@@H](n2ccc(=O)[nH]c2=O)[C@](C)(F)[C@@H]1O)Oc1ccccc1 [SOFOSBUVIR],0.03,> 29.2,> 1
